Test results as given in ChEMBL document CHEMBL1149647, “Structure-based design of TACE selective inhibitors: manipulations in the S1'-S3' pocket” (Bioorg Med Chem, 2007).

How the values were obtained:
[1] = target: T1, Disintegrin and metalloproteinase domain-containing protein 17 (Homo sapiens, UniProt P78536); assay: Inhibition of human TACE expressed in CHO cells by FRET assay; type: cell-based
[2] = target: 72 kDa type IV collagenase (Homo sapiens, UniProt P08253); assay: Inhibition of human recombinant MMP2
72 kDa type IV collagenase, sequence (P08253 whole entry): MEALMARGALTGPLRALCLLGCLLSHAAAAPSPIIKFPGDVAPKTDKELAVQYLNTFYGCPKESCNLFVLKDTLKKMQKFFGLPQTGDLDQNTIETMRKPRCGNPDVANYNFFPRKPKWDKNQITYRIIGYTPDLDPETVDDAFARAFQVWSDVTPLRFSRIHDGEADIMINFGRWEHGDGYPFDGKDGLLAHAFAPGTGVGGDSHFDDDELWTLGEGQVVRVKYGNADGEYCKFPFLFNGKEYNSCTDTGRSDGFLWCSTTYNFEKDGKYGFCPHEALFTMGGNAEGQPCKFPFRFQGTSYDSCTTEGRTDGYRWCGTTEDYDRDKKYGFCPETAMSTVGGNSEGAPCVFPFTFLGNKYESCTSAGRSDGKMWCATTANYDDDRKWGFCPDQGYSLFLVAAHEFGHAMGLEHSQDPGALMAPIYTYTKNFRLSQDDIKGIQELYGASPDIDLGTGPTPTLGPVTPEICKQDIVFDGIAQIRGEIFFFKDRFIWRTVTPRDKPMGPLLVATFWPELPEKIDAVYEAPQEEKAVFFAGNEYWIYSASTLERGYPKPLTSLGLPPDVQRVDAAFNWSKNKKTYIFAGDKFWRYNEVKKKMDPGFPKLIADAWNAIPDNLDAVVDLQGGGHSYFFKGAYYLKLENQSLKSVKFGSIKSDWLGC
Method in brief: (§1)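 Enzyme potency is expressed as IC50 in nM, reported as average ± SD.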

Collagenase 3 = Collagenase 3 (Homo sapiens, UniProt P45452); assay: Inhibition of human recombinant MMP13; method in brief: as §1
[3] = target: T1, Disintegrin and metalloproteinase domain-containing protein 17; assay: Inhibition of human TACE in human whole blood
[4] = target: Matrix metalloproteinase-14 (Homo sapiens, UniProt P50281); assay: Inhibition of human recombinant MMP14
Homo sapiens [5] = organism: Homo sapiens; assay: Selectivity for TACE over MMP13
Homo sapiens [6] = organism: Homo sapiens; assay: Selectivity for TACE over MMP2
Mus musculus = assay: Inhibition of LPS-induced TNFalpha production in BALB/CJ mouse at 25 mg/kg, po after 90 mins; type: functional; conditions: 1.5 h

T1 sequence (P78536 whole entry, the tested form may be a part): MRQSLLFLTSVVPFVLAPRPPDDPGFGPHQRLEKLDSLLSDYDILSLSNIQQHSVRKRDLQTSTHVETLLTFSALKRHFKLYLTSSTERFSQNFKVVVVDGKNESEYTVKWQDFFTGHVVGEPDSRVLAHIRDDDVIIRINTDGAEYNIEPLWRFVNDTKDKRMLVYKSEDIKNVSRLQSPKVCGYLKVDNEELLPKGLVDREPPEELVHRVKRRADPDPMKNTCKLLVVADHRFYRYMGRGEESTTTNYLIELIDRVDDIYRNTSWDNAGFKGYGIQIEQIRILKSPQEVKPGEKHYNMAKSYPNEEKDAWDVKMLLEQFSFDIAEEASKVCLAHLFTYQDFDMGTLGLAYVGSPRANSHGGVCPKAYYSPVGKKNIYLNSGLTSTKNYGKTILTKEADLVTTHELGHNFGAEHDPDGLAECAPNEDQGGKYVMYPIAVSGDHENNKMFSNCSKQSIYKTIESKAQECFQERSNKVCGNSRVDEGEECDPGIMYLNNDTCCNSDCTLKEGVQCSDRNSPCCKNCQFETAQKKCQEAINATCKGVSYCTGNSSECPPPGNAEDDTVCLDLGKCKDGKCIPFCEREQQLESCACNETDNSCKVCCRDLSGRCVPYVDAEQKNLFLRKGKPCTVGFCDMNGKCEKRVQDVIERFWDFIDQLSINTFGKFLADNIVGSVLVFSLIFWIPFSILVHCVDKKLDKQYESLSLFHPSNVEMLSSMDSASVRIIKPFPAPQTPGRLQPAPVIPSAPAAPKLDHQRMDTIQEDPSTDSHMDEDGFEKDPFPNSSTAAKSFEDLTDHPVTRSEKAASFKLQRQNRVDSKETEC

Compound	IC50 [1]	IC50 [2]	IC50 (Collagenase 3)	IC50 [3]	IC50 [4]	Selectivity ratio (Homo sapiens [5])	Selectivity ratio (Homo sapiens [6])	inhibition in vivo at 25 mg/kg (Mus musculus)
CC#CCNc1ccc(S(=O)(=O)N2CCSC(C)(C)[C@@H]2C(=O)NO)cc1	2.3 nM	56 nM	30 nM	3500 nM	–	–	–	–
CC#CCOc1ccc(S(=O)(=O)CC2(C(=O)NO)CCN(C(=O)OC(C)(C)C)CC2)cc1	2 nM	–	135 nM	14000 nM	–	–	–	–
CC#CCNc1ccc(S(=O)(=O)CC2(C(=O)NO)CCN(C(=O)OC(C)(C)C)CC2)cc1	1.6 nM	120 nM	–	16000 nM	2370 nM	> 400	–	–
CC#CCNc1ccc(S(=O)(=O)CC2(C(=O)NO)CCN(C(=O)c3ccccc3C)CC2)cc1	2.5 nM	46 nM	584 nM	4800 nM	1000 nM	499	–	–
CC#CCNc1ccc(S(=O)(=O)CC2(C(=O)NO)CCNCC2)cc1	64.5 nM	–	–	–	–	–	–	–
CC(C)(C)OC(=O)N1CCC(CS(=O)(=O)c2ccc(NCC#CCO)cc2)(C(=O)NO)CC1	10 nM	334 nM	1040 nM	25000 nM	–	–	–	–
CC#CCNc1ccc(S(=O)(=O)CC2(C(=O)NO)CCN(S(=O)(=O)C(C)C)CC2)cc1	2 nM	97 nM	2080 nM	5000 nM	–	–	–	–
CC#CCNc1ccc(S(=O)(=O)CC2(C(=O)NO)CCN(C(=O)N(CC)CC)CC2)cc1	< 1 nM	216 nM	772 nM	6400 nM	3620 nM	> 750	–	–
CC#CCN(C)c1ccc(S(=O)(=O)CC2(C(=O)NO)CCN(C(=O)OC(C)(C)C)CC2)cc1	3.3 nM	–	1600 nM	> 50000 nM	–	–	–	–
CC#CCOc1ccc(S(=O)(=O)N2CCSC(C)(C)[C@@H]2C(=O)NO)cc1	–	–	–	300 nM	–	–	–	–
CC#CCNc1ccc(S(=O)(=O)CC2(C(=O)NO)CCN(Cc3ccncc3)CC2)cc1	6.4 nM	1530 nM	6880 nM	7200 nM	4320 nM	–	–	–
CC#CC(C)Oc1ccc(S(=O)(=O)CC2(C(=O)NO)CCN(S(=O)(=O)C(C)C)CC2)cc1 (stereo not given)	4 nM	4180 nM	2910 nM	31000 nM	–	720	1000	–
CC#CC(C)(C)Oc1ccc(S(=O)(=O)CC2(C(=O)NO)CCN(S(=O)(=O)C(C)C)CC2)cc1	27 nM	> 1670 nM	12000 nM	> 50000 nM	–	–	–	–
CC#CCOc1ccc(S(=O)(=O)CC2(C(=O)NO)CCN(S(=O)(=O)C(C)C)CC2)cc1	3 nM	280 nM	157 nM	1500 nM	3640 nM	52	93	–
CC#CCNc1ccc(S(=O)(=O)CC2(C(=O)NO)CCN(C(=O)C(C)CC)CC2)cc1 (stereo not given)	3.5 nM	1310 nM	2480 nM	4900 nM	7050 nM	–	–	–
CC#CCNc1ccc(S(=O)(=O)CC2(C(=O)NO)CCN(C(=O)C(C)C)CC2)cc1	2.3 nM	513 nM	3200 nM	3600 nM	4890 nM	–	–	72%
